This note sets out measurements from ChEMBL document CHEMBL1145796, “Neuromuscular blocking activity and therapeutic potential of mixed-tetrahydroisoquinolinium halofumarates and halosuccinates in rhesus monkeys” (2003).

A short description of test [1]: Time from injection to peak inhibition of twitch response at the ED95 dose in male Rhesus monkey. In kind it is functional, Cercopithecidae. Summed up:
(§1)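 Anesthetized, ventilated male rhesus monkeys received sequential iv bolus doses with extensor digitorum twitch recorded. Onset is injection to peak twitch inhibition. Duration is injection to 95% twitch recovery. Values at the ED95 were read from plots of onset or duration vs dose. Means ± SE across animals.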

The nature of test [2]: Dose required for 100% suppression of the twitch response at the extensor digitorum in male Rhesus monkey. In kind it is functional. The following applies: Cercopithecidae. The gist of the method: (§2)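 Adult male rhesus monkeys (8–15 kg) under ketamine (5 mg/kg i.m.) and pentobarbital (2–5 mg/kg iv) induction, then N2O 60%/O2 40%/halothane 0.5–1%, ventilated, core temperature 37–38 °C. Twitch of extensor digitorum was recorded after ≥20 min stable baseline. Sequential iv bolus doses from 0.03 to 6.4 mg/kg. Per-animal ED95 came from log-probability regression of dose vs % block. Other lines give the single dose tested with its % block.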

Test [3] is described as follows: Time from injection to 95% recovery of the twitch response at the ED95 dose in male Rhesus monkey. The format is functional, Cercopithecidae. The gist of the method: as §1
The nature of test [4]: Time from injection to peak inhibition of twitch response at a dose of 0.2 mg/kg in male Rhesus monkey was evaluated. The format is functional, Cercopithecidae. Summed up: (§3)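 Single iv bolus of 0.2 or 0.4 mg/kg in anesthetized, ventilated male rhesus monkeys, with extensor digitorum twitch recorded. Onset taken from injection to peak twitch inhibition at the given dose. Means ± SE, N = number of animals.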

Test [5] is described as follows: Selectivity index is changes in heart rate(cv dose) to the suppression of twitch response (ED95) in male Rhesus monkey. In kind it is functional, Cercopithecidae. The gist of the method: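 Same anesthetized male rhesus preparation, with blood pressure, heart rate and EKG recorded alongside twitch during sequential iv doses up to 6.4 mg/kg. Cardiovascular threshold dose is the dose giving ≥10% change in heart rate or mean arterial pressure. Index = mean threshold dose / mean ED95 (extensor digitorum).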

A short description of test [6]: Time from injection to 95% recovery of twitch response at a dose of 0.2 mg/kg in male Rhesus monkey was evaluated.
Test [7] is described as follows: Time from injection to 95% recovery of twitch response at a dose of 0.4 mg/kg in male Rhesus monkey was evaluated.
Test [8] is described as follows: Dose required for 95% suppression of the twitch response at the extensor digitorum in male Rhesus monkey. In kind it is functional, Cercopithecidae. The following applies: Cercopithecidae; read-out: ED95. Summed up:
as §2

Test [9] is described as follows: Time from injection to peak inhibition of twitch response at a dose of 0.4 mg/kg in male Rhesus monkey was evaluated. The format is functional, Cercopithecidae. Summed up:
as §3

Test [10] in a line: Dose required for 80% suppression of the twitch response at the extensor digitorum in male Rhesus monkey. In kind it is functional. The settings on record: Cercopithecidae. Summed up: as §2
Test [11] in a line: Dose required for 93% suppression of the twitch response at the extensor digitorum in male Rhesus monkey. The settings on record: Cercopithecidae. The format is functional. The gist of the method: as §2
The nature of test [12]: Dose required for 91% suppression of the twitch response at the extensor digitorum in male Rhesus monkey. The format is functional. The following applies: Cercopithecidae. The gist of the method:
as §2

The nature of test [13]: Dose required for 41% suppression of the twitch response at the extensor digitorum in male Rhesus monkey. The format is functional. The settings on record: Cercopithecidae. Summed up:
as §2

In the case of `COc1cc2c(cc1OC)[C@H](c1cc(OC)c(OC)c(OC)c1)[N@@+](C)(CCCOC(=O)C[C@H](F)C(=O)OCCC[N@+]1(C)CCc3cc(OC)c(OC)cc3[C@H]1Cc1cc(OC)c(OC)c(OC)c1)CC2.[Cl-].[Cl-]`, in [1], the Onset came out at 80 s. The ED95 in test [2] is 0.05 mg/kg. The same molecule came in with a Duration in test [3] of 35 min.

Take `COc1cc2c(cc1OC)[C@@H](c1cc(OC)c(OC)c(OC)c1)[N@+](C)(CCCOC(=O)CCCCCCC(=O)OCCC[N@+]1(C)CCc3cc(OC)c(OC)cc3[C@H]1Cc1cc(OC)c(OC)c(OC)c1)CC2.[Cl-].[Cl-]`: the Onset in test [4] came out at 50 s; in [1] it was 75 s; in test [9], 25 s. For the same molecule, the Selectivity index in [5] worked out at 47. In addition, the Duration in test [6] came out at 14.6 min; in test [3], 8.6 min; in test [7], 16.9 min. Also, the ED95 in test [8] amounted to 0.103 mg/kg.

`COc1cc2c(cc1OC)[C@H](c1cc(OC)c(OC)c(OC)c1)[N@@+](C)(CCCOC(=O)CCCCCC(=O)OCCC[N@+]1(C)CCc3cc(OC)c(OC)cc3[C@H]1Cc1cc(OC)c(OC)c(OC)c1)CC2.[Cl-].[Cl-]` came in with an Onset in test [1] of 40 s. In test [10], the ED95 is 0.2 mg/kg. For the same molecule, the Duration in test [3] turned out to be 7.1 min.

`COc1cc(C2c3c(cc(OC)c(OC)c3OC)CC[N@@+]2(C)CCCOC(=O)/C(Cl)=C/C(=O)OCCC[N@+]2(C)CCc3cc(OC)c(OC)c(OC)c3[C@H]2c2cc(OC)c(OC)c(OC)c2)cc(OC)c1OC.[Cl-].[Cl-]` (stereo partly specified): in [5], the Selectivity index was found to be 1. The same molecule displayed an Onset in [1] of 45 s. For the same molecule, in test [3], the Duration is listed as 3.6 min. Besides, in test [11], the ED95 was determined as 2 mg/kg.

`COc1cc2c(cc1OC)[C@H](c1cc(OC)c(OC)c(OC)c1)[N@@+](C)(CCCOC(=O)/C=C(\Cl)C(=O)OCCC[N@+]1(C)CCc3cc(OC)c(OC)c(OC)c3[C@H]1Cc1cc(OC)c(OC)c(OC)c1)CC2.[Cl-].[Cl-]` came in with an Onset in test [1] of 160 s. The molecule further gave a Duration in [3] of 13.3 min. In addition, the ED95 in test [12] came to 0.05 mg/kg.

On to `COc1cc2c(cc1OC)[C@H](c1cc(OC)c(OC)c(OC)c1)[N@@+](C)(CCCOC(=O)/C(Cl)=C/C(=O)OCCC[N@+]1(C)CCc3cc(OC)c(OC)c(OC)c3[C@H]1Cc1cc(OC)c(OC)c(OC)c1)CC2.COc1cc2c(cc1OC)[C@H](c1cc(OC)c(OC)c(OC)c1)[N@@+](C)(CCCOC(=O)/C=C(\Cl)C(=O)OCCC[N@+]1(C)CCc3cc(OC)c(OC)c(OC)c3[C@H]1Cc1cc(OC)c(OC)c(OC)c1)CC2.[Cl-].[Cl-].[Cl-].[Cl-]`, for which, in test [1], the Onset was found to be 145 s. The Duration in test [3] turned out to be 6.5 min. In test [13], this molecule yielded an ED95 of 0.05 mg/kg.

In test [5], `COc1cc2c(cc1OC)[C@@H](c1cc(OC)c(OC)c(OC)c1)[N@+](C)(CCCOC(=O)/C=C(\Cl)C(=O)OCCC[N@+]1(C)CCc3cc(OC)c(OC)c(OC)c3[C@H]1Cc1cc(OC)c(OC)c(OC)c1)CC2` showed a Selectivity index of 24. Also, the Onset in test [1] worked out at 57 s. This molecule had a Duration in test [3] of 10 min. For the same molecule, in [8], the ED95 was 0.067 mg/kg.

Consider `COc1cc2c(cc1OC)[C@H](c1cc(OC)c(OC)c(OC)c1)[N@@+](C)(CCCOC(=O)CC(F)(F)C(=O)OCCC[N@+]1(C)CCc3cc(OC)c(OC)cc3[C@H]1Cc1cc(OC)c(OC)c(OC)c1)CC2.[Cl-].[Cl-]`, for which the Onset came out at 37 s in test [4], 78 s in test [1] and 22 s in test [9]. In test [5], this molecule showed a Selectivity index of 96. For the same molecule, the Duration was determined as 10.3 min in [6], 7.3 min in test [3] and 13 min in test [7]. The ED95 in test [8] stood at 0.056 mg/kg.
